Experimental data: ChEMBL document CHEMBL4665637, “Inhibition of diverse opportunistic viruses by structurally optimized retrograde trafficking inhibitors” (Bioorg Med Chem, 2019)
Active and inactive are the calls of the source. No cut-off for these calls is given here.

Tests used:
[1] = tested on: NHDF; assay: Cytotoxicity in human NHDF cells assessed as cell viability at 100 nM incubated for 96 hrs by XTT Assay; format: cell-based; details: 0.1 µM
Summary of the method: (§1)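 Cells in 96-well plates exposed to DMSO or compound at 100 nM or 10 µM for 96 h. Medium then replaced with fresh medium. XTT read as absorbance after 2 h at 37°C with activating reagent; CellTiter-Glo (ATP) read as luminescence. Average of three independent experiments.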

[2] = tested on: Vero; assay: Cytotoxicity in African green monkey VERO cells assessed as cell viability at 10 uM incubated for 96 hrs by XTT Assay; format: cell-based; details: chlorocebus sabaeus; summary of the method: as §1
[3] = Cytotoxicity in mouse BALB/3T3 clone A31 cells assessed as cell viability at 100 nM incubated for 96 hrs by CellTiter-Glo Luminescent assay; format: cell-based; details: balb/3t3 clone a31, 96 h, 0.1 µM; summary of the method: as §1
[4] = Cytotoxicity in mouse BALB/3T3 clone A31 cells assessed as cell viability at 10 uM incubated for 96 hrs by CellTiter-Glo Luminescent assay; format: cell-based; details: balb/3t3 clone a31, 96 h; summary of the method: as §1
[5] = Cytotoxicity in mouse BALB/3T3 clone A31 cells assessed as cell viability at 10 uM incubated for 96 hrs by XTT Assay; format: cell-based; details: balb/3t3 clone a31, 96 h; summary of the method: as §1
[6] = tested on: ARPE-19; assay: Cytotoxicity in human ARPE-19 cells assessed as cell viability at 100 nM incubated for 96 hrs by XTT Assay; format: cell-based; details: arpe-19, 96 h, 0.1 µM; summary of the method: as §1
[7] = tested on: Vero; assay: Cytotoxicity in African green monkey VERO cells assessed as cell viability at 100 nM incubated for 96 hrs by CellTiter-Glo Luminescent assay; format: cell-based; details: chlorocebus sabaeus, 0.1 µM; summary of the method: as §1
[8] = tested on: Human betaherpesvirus 5; assay: Antiviral activity against HCMV TB40/E infected in human NHDF cells assessed as reduction in infectious virus titer compound added 2 hpi and measured after 96 hpi by inverted microscopic analysis; details: Human betaherpesvirus 5, TB40/E
[9] = tested on: ARPE-19; assay: Cytotoxicity in human ARPE-19 cells assessed as cell viability at 100 nM incubated for 96 hrs by CellTiter-Glo Luminescent assay; format: cell-based; details: arpe-19, 96 h, 0.1 µM; summary of the method: as §1
[10] = Cytotoxicity in mouse BALB/3T3 clone A31 cells assessed as cell viability at 100 nM incubated for 96 hrs by XTT Assay; format: cell-based; details: balb/3t3 clone a31, 96 h, 0.1 µM; summary of the method: as §1
[11] = tested on: Human betaherpesvirus 5; assay: Antiviral activity against HCMV TB40/E infected in human assessed as reduction in infectious virus titer at 10 uM compound added 2 hpi and measured after 96 hpi by inverted microscopic analysis
[12] = tested on: Human betaherpesvirus 5; assay: Antiviral activity against HCMV infected in human ARPE-19 cells at 7.5 uM measured after 3 days post infection; format: functional, cell-based
Summary of the method: (§2)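 ARPE-19 cells infected with GFP-expressing HCMV and treated with compound at 7.5 µM. Images taken 3 and 6 days post infection, and area of infection calculated from GFP signal. Average of 3 distinct experiments.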

[13] = tested on: NHDF; assay: Cytotoxicity in human NHDF cells assessed as cell viability at 10 uM incubated for 96 hrs by CellTiter-Glo Luminescent assay; format: cell-based; summary of the method: as §1
[14] = tested on: Vero; assay: Cytotoxicity in African green monkey VERO cells assessed as cell viability at 10 uM incubated for 96 hrs by CellTiter-Glo Luminescent assay; format: cell-based; details: chlorocebus sabaeus, dose […]; summary of the method: as §1
[15] = tested on: BALB/3T3 clone A31; assay: Antiviral activity against mouse polyomavirus A2 strain infected in BALB.3T3 clone A31 cells assessed as viral RNA at 100 nM to 10 uM measured after 24 hpi by RT-PCR analysis; format: functional, cell-based; details: Murine polyomavirus, dose microM 0.1-10
Summary of the method: (§3)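 A31 cells in 10% FBS DMEM infected with MuPyV A2 at MOI 1 for 1.5 h at 37°C. Cells washed twice, then exposed to compound (100 nM, 1.0 µM or 10 µM) for 24 h. Total RNA extracted and 2 µg converted to cDNA. LT mRNA measured by qPCR, normalized to TBP and to untreated cells. Two independent experiments, n=4 per condition, mean ± SD, 2-way ANOVA.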

[16] = tested on: Human betaherpesvirus 5; assay: Antiviral activity against HCMV infected in human ARPE-19 cells at 7.5 uM measured after 6 days post infection; format: functional, cell-based; summary of the method: as §2
[17] = tested on: NHDF; assay: Cytotoxicity in human NHDF cells assessed as cell viability at 10 uM incubated for 96 hrs by XTT Assay; format: cell-based; summary of the method: as §1
[18] = tested on: ARPE-19; assay: Cytotoxicity in human ARPE-19 cells assessed as cell viability at 10 uM incubated for 96 hrs by CellTiter-Glo Luminescent assay; format: cell-based; details: arpe-19, 96 h; summary of the method: as §1
[19] = tested on: NHDF; assay: Inhibition of retrograde transport in NHDF cells assessed as displacement of STX5 from golgi apparatus at 10 uM by immunofluorescence analysis; format: functional, cell-based; details: Homo sapiens
Summary of the method: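 HDFs exposed to 10 µM compound or DMSO vehicle, fixed in 2% paraformaldehyde for 15 min at room temperature. Blocked in PBS with 10% human serum, 0.5% Tween-20 and 5% glycine, permeabilized with 0.1% Triton X-100. Stained for STX5 and for the Golgi marker p115, DAPI mounting, imaged by confocal microscopy.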

[20] = tested on: ARPE-19; assay: Cytotoxicity in human ARPE-19 cells assessed as cell viability at 10 uM incubated for 96 hrs by XTT Assay; format: cell-based; details: arpe-19, 96 h; summary of the method: as §1
[21] = tested on: NHDF; assay: Cytotoxicity in human NHDF cells assessed as cell viability at 100 nM incubated for 96 hrs by CellTiter-Glo Luminescent assay; format: cell-based; details: 0.1 µM; summary of the method: as §1
[22] = tested on: Vero; assay: Cytotoxicity in African green monkey VERO cells assessed as cell viability at 100 nM incubated for 96 hrs by XTT Assay; format: cell-based; details: chlorocebus sabaeus, 0.1 µM; summary of the method: as §1
[23] = tested on: BALB/3T3 clone A31; assay: Antiviral activity against mouse polyomavirus A2 strain infected in BALB.3T3 clone A31 cells assessed as viral RNA at 100 nM measured after 24 hpi by RT-PCR analysis; format: functional, cell-based; details: Murine polyomavirus; summary of the method: as §3
[24] = tested on: BALB/3T3 clone A31; assay: Antiviral activity against mouse polyomavirus A2 strain infected in BALB.3T3 clone A31 cells assessed as viral RNA at 1 to 10 uM measured after 24 hpi by RT-PCR analysis; format: functional, cell-based; details: Murine polyomavirus; summary of the method: as §3

Compound | Activity [1] | Activity [2] | Activity [3] | Activity [4] | Activity [5] | Activity [6] | Activity [7] | IC50 [8] [nM] | Activity [9] | Activity [10] | Activity [11] | Activity [12] | Activity [13] | Activity [14] | Activity [16] | Activity [17] | Activity [18] | STX5 displacement from Golgi (active/inactive call) [19] | Activity [21] | Activity [22] | other results
Cc1nc(-c2ccc(C3N(C)c4ccc([N+](=O)[O-])cc4C(=O)N3c3ccccc3)s2)cs1 (stereo not drawn) | Non-Toxic | Toxic | Non-Toxic | Toxic | Toxic | Non-Toxic | Non-Toxic | 21.3 | Non-Toxic | Non-Toxic | Active | Active | Toxic | Toxic | Active | Toxic | Toxic | Active | Non-Toxic | Non-Toxic | Activity [15]: Active; Activity [20]: Toxic
Cc1nc(-c2ccc(C3Nc4ccc([N+](=O)[O-])cc4C(=O)N3c3ccccc3)s2)cs1 (stereo not drawn) | Non-Toxic | Toxic | Non-Toxic | Toxic | Toxic | Non-Toxic | Non-Toxic | 90.5 | Non-Toxic | Non-Toxic | Active | Active | Toxic | Toxic | Active | Toxic | Toxic | Active | Non-Toxic | Non-Toxic | Activity [23]: inactive; Activity [24]: Active; Activity [20]: Toxic
Cc1nc(-c2ccc(C3Nc4ccc(C#N)cc4C(=O)N3c3ccccc3)s2)cs1 (stereo not drawn) | Non-Toxic | Toxic | Non-Toxic | Toxic | Toxic | Non-Toxic | Non-Toxic | 96.3 | Non-Toxic | Non-Toxic | Active | Active | Toxic | Toxic | Active | Toxic | Toxic | Active | Non-Toxic | Non-Toxic | Activity [23]: inactive; Activity [24]: Active; Activity [20]: Toxic
Cc1nc(-c2ccc(C3N(C)c4ccccc4C(=O)N3c3ccccc3)s2)cs1 (stereo not drawn) |  |  |  |  |  |  |  | 386 |  |  |  |  |  |  |  |  |  |  |  |  | 
Cc1nc(-c2ccc(C3N(C)c4ccc(C#N)cc4C(=O)N3c3ccccc3)s2)cs1 (stereo not drawn) | Non-Toxic |  | Non-Toxic | Toxic |  | Non-Toxic | Non-Toxic | 34.1 | Non-Toxic | Non-Toxic | Active | Active | Toxic | Toxic | Active |  | Toxic | Active | Non-Toxic | Non-Toxic | Activity [15]: Active
Cc1nc(-c2ccc(C3N(C)c4ccc(F)cc4C(=O)N3c3ccccc3)s2)cs1 (stereo not drawn) |  |  |  |  |  |  |  | 25 |  |  |  |  |  |  |  |  |  |  |  |  | 
